Key:
[1] = tested on: K562/A02; assay: Potentiation of DOX-induced anti tumor activity against human K562/A02 cells xenografted in BALB/c mouse assessed as tumor size at 3 mg/kg, iv administered every 2 days for 14 days measured during compound dosing by caliper method (reference value: 610 mm3); assay type: functional
Procedure, shortened: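 Mice bearing subcutaneous ABCB1-overexpressing K562/A02 xenografts treated with DOX alone, modulator alone, or combinations (verapamil as comparator) for 14 days; tumor volume measured every two days.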

[2] = molecular target: T1, ATP-dependent translocase ABCB1 (Homo sapiens, UniProt P08183); assay: Reversal of Pgp-mediated DOX resistance in human SW620/AD300 cells assessed as potentiation of DOX-induced cytotoxicity by measuring inhibition of cell proliferation at 1 uM incubated for 48 hrs by SRB assay (reference value: 5.3 +/- 3 %); assay type: cell-based
T1 sequence (P08183 whole entry): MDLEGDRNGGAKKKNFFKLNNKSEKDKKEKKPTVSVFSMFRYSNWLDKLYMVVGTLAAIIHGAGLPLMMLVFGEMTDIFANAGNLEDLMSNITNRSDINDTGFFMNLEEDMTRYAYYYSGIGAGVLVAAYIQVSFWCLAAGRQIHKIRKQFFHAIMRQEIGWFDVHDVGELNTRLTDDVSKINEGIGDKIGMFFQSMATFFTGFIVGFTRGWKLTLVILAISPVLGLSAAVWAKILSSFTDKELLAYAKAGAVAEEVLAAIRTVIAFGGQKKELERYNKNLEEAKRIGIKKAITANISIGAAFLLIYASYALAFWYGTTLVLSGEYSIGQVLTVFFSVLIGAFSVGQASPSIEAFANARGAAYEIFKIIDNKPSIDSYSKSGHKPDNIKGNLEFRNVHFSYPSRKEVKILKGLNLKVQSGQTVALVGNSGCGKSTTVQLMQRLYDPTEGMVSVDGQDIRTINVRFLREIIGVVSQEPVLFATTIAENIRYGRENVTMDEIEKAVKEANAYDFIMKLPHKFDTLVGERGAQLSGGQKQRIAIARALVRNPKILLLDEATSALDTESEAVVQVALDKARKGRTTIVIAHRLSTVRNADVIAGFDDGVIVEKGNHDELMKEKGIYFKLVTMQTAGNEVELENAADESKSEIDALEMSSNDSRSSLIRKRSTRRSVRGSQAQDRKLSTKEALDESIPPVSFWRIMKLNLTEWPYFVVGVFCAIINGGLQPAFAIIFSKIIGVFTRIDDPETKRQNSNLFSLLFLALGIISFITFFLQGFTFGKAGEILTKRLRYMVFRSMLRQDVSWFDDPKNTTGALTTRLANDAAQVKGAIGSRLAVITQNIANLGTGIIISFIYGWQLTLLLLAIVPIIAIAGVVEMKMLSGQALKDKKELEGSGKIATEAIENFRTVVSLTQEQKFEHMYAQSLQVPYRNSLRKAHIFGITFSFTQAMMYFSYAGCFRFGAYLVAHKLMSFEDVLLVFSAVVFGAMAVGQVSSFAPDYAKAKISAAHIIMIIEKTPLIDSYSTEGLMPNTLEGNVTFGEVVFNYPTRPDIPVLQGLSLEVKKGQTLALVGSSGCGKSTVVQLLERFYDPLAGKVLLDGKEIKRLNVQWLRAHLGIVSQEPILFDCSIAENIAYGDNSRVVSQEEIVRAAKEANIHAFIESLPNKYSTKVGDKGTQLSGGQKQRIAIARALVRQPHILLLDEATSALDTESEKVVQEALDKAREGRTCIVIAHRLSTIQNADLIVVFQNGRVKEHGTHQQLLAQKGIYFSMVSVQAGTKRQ

[3] = molecular target: T1, ATP-dependent translocase ABCB1; assay: Reversal of Pgp-mediated DOX resistance in human SW620/AD300 cells assessed as potentiation of DOX-induced cytotoxicity by measuring change in DOX IC50 at 1 uM incubated for 48 hrs by SRB assay relative to DOX alone; assay type: cell-based; settings: sw620/ad300, 48 h
[4] = Cytotoxicity against human SW620/AD300 cells assessed as cell growth inhibition at 10 uM incubated for 48 hrs by SRB assay relative to control; assay type: cell-based; settings: read-out: GI

Structure (SMILES)	Activity [1]	inhibition at 1 µM [2]	fold change (FC) [3]	inhibition at 48 h, 10 µM [4]
COc1ccc(CCN(C)CCCC(C#N)(c2ccc(OC)c(OC)c2)C(C)C)cc1OC (stereo not given)	508 mm3	26.1%		
COc1cc2c(cc1OC)CN(S(=O)(=O)/C=C/c1c(-c3ccccc3)n(C)c3ccccc13)CC2		25.4%		
COc1cc2c(cc1OC)CN(CCc1ccc(NC(=O)C3CC3c3ccc(Oc4ccc(-c5ccccn5)cc4)nc3)cc1)CC2 (stereo not given)		59%	43.93	
COc1cc2c(cc1OC)CN(C(=O)/C=C(/c1c(-c3ccccc3)n(C)c3ncccc13)C(F)(F)F)CC2		32.5%		
COc1cc2c(cc1OC)CN(CCc1ccc(NC(=O)/C=C/c3ccc(Oc4c(I)cc(-c5ccccn5)cc4I)nc3)cc1)CC2		53.2%	28.3	
COc1cc2c(cc1OC)CN(C(=O)/C(F)=C/c1c(-c3ccccc3)n(C)c3ncccc13)CC2		12.2%		
COc1cc2c(cc1OC)CN(CCc1ccc(NC(=O)/C=C/c3ccc(Oc4ccc(-c5ccccn5)c(C#N)c4)nc3)cc1)CC2		58.3%	54.74	13.9%
COc1cc2c(cc1OC)CN(CCc1ccc(NC(=O)/C=C/c3cc(-c4ccccn4)cc(C)c3Oc3ccccn3)cc1)CC2		64%	60.71	17%
COc1cc2c(cc1OC)CN(CCc1ccc(NC(=O)/C=C/c3ccc(Oc4ccc(-c5ccccn5)cc4C)nc3)cc1)CC2		55.1%	45.12	
COc1cc2c(cc1OC)CN(CCc1ccc(NC(=O)/C=C/c3cccc(Oc4ccc(-c5ccccn5)cc4)n3)cc1)CC2		60.2%	33.73	
COc1ccc(CN2CC(c3c(-c4ccccc4)n(C)c4ncccc34)=CC2=O)cc1OC		20.7%		
Cn1c(-c2ccccc2)c(/C=C/C(=O)Nc2nc3ccccc3s2)c2cccnc21		44.7%		
COc1cc2c(cc1OC)CN(C(=O)/C=C(\C)c1c(-c3ccccc3)n(C)c3ncccc13)CC2		44%		
COc1cc2c(cc1OC)CN(CCc1ccc(NC(=O)c3ccc(Oc4ccc(-c5ccccn5)cc4)nc3)cc1)CC2		36.1%		
COc1cc2c(cc1OC)CN(C(=O)/C=C/c1c3n(c4ncccc14)CCc1ccccc1-3)CC2		45.4%		
[2H]c1c([2H])c(-c2ccccn2)c([2H])c([2H])c1Oc1ccc(/C=C/C(=O)Nc2ccc(CCN3CCc4cc(OC)c(OC)cc4C3)cc2)cn1		49.5%		
COc1cc2c(cc1OC)CN(CCc1ccc(NC(=O)/C=C/c3ccc(Oc4ccc(-c5ccccn5)cc4I)nc3)cc1)CC2		59.2%	43.93	
COc1cc2c(cc1OC)CN(C(=O)CCc1c(-c3ccccc3)n(C)c3ncccc13)CC2		17.7%		
COc1cc2c(cc1OC)CN(CCc1ccc(NC(=O)C(O)c3c(-c4ccccc4)n(C)c4ccccc34)cc1)CC2 (stereo not given)		55.3%	30.35	
COc1ccc(NC(=O)NC(=O)/C=C/c2c(-c3ccccc3)n(C)c3ncccc23)cc1OC		23.3%		
COc1cc2c(cc1OC)CN(CCc1ccc(NC(=O)/C=C/c3ccc(Oc4cccc(-c5ccccn5)c4)nc3)cc1)CC2		56.5%	44.52	
COc1cc2c(cc1OC)CN(CCc1ccc(NC(=O)/C=C/c3ccc(Oc4ccc(-c5ccccn5)c(O)c4)nc3)cc1)CC2		56.4%	40.72	
COc1cc2c(cc1OC)CN(C(=O)/C=C/c1c3n(c4ccccc14)C(C1CCCCC1)Oc1ccccc1-3)CC2 (stereo not given)		40.1%		

Structure (SMILES)	Activity [1]	inhibition at 1 µM [2]	fold change (FC) [3]	inhibition at 48 h, 10 µM [4]
Cn1c(-c2ccccc2)c(/C=C/C(=O)NN2C(=O)c3ccccc3C2=O)c2cccnc21		18.9%		
COc1cc2c(cc1OC)CN(CCc1ccc(NC(=O)/C=C/c3ccc(Oc4ccc(-c5cccnc5)cc4)nc3)cc1)CC2		62.6%	85.62	13.9%
COc1cc2c(cc1OC)CN(CCc1ccc(NC(=O)/C=C/c3ccc(Oc4cc(O)c(-c5ccccn5)c(O)c4)nc3)cc1)CC2		56.3%	42.81	
COc1ccc(-c2nnc(/C=C/c3c(-c4ccccc4)n(C)c4ncccc34)o2)cc1OC		15.1%		
COc1cc2c(cc1OC)CN(C(=O)/C=C/c1nc(-c3ccccn3)n(C)c1-c1ccccc1)CC2		28.2%		
COc1cc2c(cc1OC)CN(S(=O)(=O)/C=C/c1c(-c3ccccc3)n(C)c3ncccc13)CC2		37.9%		
COc1ccc(C(=O)NN2CC(c3c(-c4ccccc4)n(C)c4ncccc34)=CC2=O)cc1OC		14%		
COc1cc2c(cc1OC)CN(C(=O)/C=C/c1c3n(c4ccccc14)C(c1cccs1)Oc1ccccc1-3)CC2 (stereo not given)		44.3%		
COc1cc2c(cc1OC)CN(C(=O)/C=C/c1c(-c3ccccc3)n(C)c3ncccc13)CC2		40%		
COc1cc2c(cc1OC)CN(C(=O)/C=C/c1c3n(c4ncccc14)Cc1ccccc1-3)CC2		22.9%		
COc1cc2c(cc1OC)CN(CCc1ccc(NC(=O)/C=C/c3c(-c4ccccc4)oc4ccccc4c3=O)cc1)CC2		55.2%	24.55	
COc1ccc(C(=O)NNC(=O)/C=C/c2c(-c3ccccc3)n(C)c3ncccc23)cc1OC		10.9%		
COc1cc2c(cc1OC)CN(CCc1ccc(NC(=O)/C=C/c3ccc(Oc4ccc(-c5ccccn5)cc4Br)nc3)cc1)CC2		60.1%	47.7	
COc1cc2c(cc1OC)CN(C(=O)/C=C/c1c3n(c4ccccc14)C(c1ccccc1)Oc1ccccc1-3)CC2 (stereo not given)		41.4%		
COc1cc2c(cc1OC)CN(CCc1ccc(NC(=O)/C=C/c3ccc(Oc4ccc(-c5ccccn5)c(C)c4)nc3)cc1)CC2		58.2%	68.14	17.1%
COc1cc2c(cc1OC)CN(CCc1ccc(NC(=O)/C=C/c3ccc(Oc4ccc(-c5ccccn5)c(F)c4)nc3)cc1)CC2		49.8%		
COc1cc2c(cc1OC)CN(CCc1ccc(NC(=O)C(c3c(-c4ccccc4)n(C)c4ccccc34)N3CCOCC3)cc1)CC2 (stereo not given)		61.7%	60.71	42%
COc1cc2c(cc1OC)CN(CCc1ccc(NC(=O)/C=C/c3c(-c4ccccc4)n(C)c4ncccc34)cc1)CC2		63%	40.72	
COc1cc2c(cc1OC)CN(CCc1ccc(NC(=O)/C=C/c3ccc(Oc4ccc(-c5ccccn5)cc4)nc3)cc1)CC2		41.8%		
Cn1c(-c2ccccc2)c(/C=C/C(=O)NN2Cc3ccccc3C2=O)c2cccnc21		18.5%		
COc1ccc2c(C)c(CC(=O)Nc3ccc(CCN4CCc5cc(OC)c(OC)cc5C4)cc3)c(=O)oc2c1		50.5%	16.95	
COc1cc2c(cc1OC)CN(C(=O)/C=C/c1ccc(Oc3ccc(-c4ccccn4)cc3)nc1)CC2		26.7%		
COc1cc2c(cc1OC)CN(C(=O)/C=C/c1c(-c3ccccc3)nc3ccccn13)CC2		37.5%		

From ChEMBL document CHEMBL4602721, “Discovery of Potent Inhibitors against P-Glycoprotein-Mediated Multidrug Resistance Aided by Late-Stage Functionalization of a 2-(4-(Pyridin-2-yl)phenoxy)pyridine Analogue” (J Med Chem, 2020)
